pIC50: −log10 of the molar value. ≈ marks a conversion by molar mass, not a printed value. Calls of active or inactive are those of the source. The calls are words filed in the database; no cut-off is given here.
System: Helicobacter pylori
Experiment: Antimicrobial activity against Helicobacter pylori ATCC 700392
Assay type: functional
Details: not given

SMILES	MBC
CC1(C)CC[C@]2(C(=O)O)CC[C@]3(C)C(=C2C1)C=C[C@@H]1[C@@]2(C)CC[C@@H](O)[C@@](C)(CO)[C@@H]2CC[C@]13C [FATSICARPAIN A]	64 µg/mL (≈ 136 µM)
CO[C@@H]1C=C2[C@@H]3CC(C)(C)CC[C@]3(C(=O)O)CC[C@@]2(C)[C@]2(C)CC[C@H]3C(C)(C)[C@H](O)CC[C@]3(C)[C@@H]12 [FATSICARPAIN F]	64 µg/mL (≈ 131 µM)

System: not listed separately
Experiment: Cytotoxicity against human HepG2(2.2.15) cells after 3 days by MTS assay
Assay type: functional, cell-based
Details: HepG2 2.2.15, 72 h
In short: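 HepG2 2.2.15 cells exposed for 3 days to 2-fold serial dilutions, 1.25–40 μg/mL. Viability read by MTS assay, in triplicate. Expressed as percentage of untreated control. Fluorouracil as positive control.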

SMILES	pIC50
CC1(C)CC[C@]2(C(=O)O)CC[C@]3(C)C(=C2C1)C=C[C@@H]1[C@@]2(C)CC[C@@H](O)[C@@](C)(CO)[C@@H]2CC[C@]13C [FATSICARPAIN A]	4.72
CO[C@@H]1C=C2[C@@H]3CC(C)(C)CC[C@]3(C(=O)O)CC[C@@]2(C)[C@]2(C)CC[C@H]3C(C)(C)[C@H](O)CC[C@]3(C)[C@@H]12 [FATSICARPAIN F]	4.62

System: Hepatitis B virus
Experiment: Antiviral activity against Hepatitis B virus infected in human HepG2(2.2.15) cells assessed as reduction of HBsAg secretion by enzyme immunoassay
Assay type: functional, organism-based
Details: not given
In short: (§1)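 HepG2 2.2.15 cells grown in modified Eagle's medium with 10% FBS, no antibiotics, 37 °C, 5% CO2. Confluent cultures treated at nontoxic concentrations in medium with 2% FBS, renewed every 3 days. Medium collected at day 6; HBsAg and HBeAg measured by enzyme immunoassay. Values relative to 0.1% DMSO control. IFN-alpha as positive control.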

SMILES	inhibition
CC1(C)CC[C@]2(C(=O)O)CC[C@]3(C)C(=C2C1)C=C[C@@H]1[C@@]2(C)CC[C@@H](O)[C@@](C)(CO)[C@@H]2CC[C@]13C [FATSICARPAIN A]	inactive
CO[C@@H]1C=C2[C@@H]3CC(C)(C)CC[C@]3(C(=O)O)CC[C@@]2(C)[C@]2(C)CC[C@H]3C(C)(C)[C@H](O)CC[C@]3(C)[C@@H]12 [FATSICARPAIN F]	inactive

System: Hepatitis B virus
Experiment: Antiviral activity against Hepatitis B virus infected in human HepG2(2.2.15) cells assessed as reduction of HBeAg secretion by enzyme immunoassay
Assay type: functional, organism-based
Details: not given
In short: as §1

SMILES	inhibition
CC1(C)CC[C@]2(C(=O)O)CC[C@]3(C)C(=C2C1)C=C[C@@H]1[C@@]2(C)CC[C@@H](O)[C@@](C)(CO)[C@@H]2CC[C@]13C [FATSICARPAIN A]	inactive
CO[C@@H]1C=C2[C@@H]3CC(C)(C)CC[C@]3(C(=O)O)CC[C@@]2(C)[C@]2(C)CC[C@H]3C(C)(C)[C@H](O)CC[C@]3(C)[C@@H]12 [FATSICARPAIN F]	inactive

System: AGS
Experiment: Cytotoxicity against human AGS cells
Assay type: functional, cell-based
Details: not given

SMILES	pIC50
CC1(C)CC[C@]2(C(=O)O)CC[C@]3(C)C(=C2C1)C=C[C@@H]1[C@@]2(C)CC[C@@H](O)[C@@](C)(CO)[C@@H]2CC[C@]13C [FATSICARPAIN A]	5.00
CO[C@@H]1C=C2[C@@H]3CC(C)(C)CC[C@]3(C(=O)O)CC[C@@]2(C)[C@]2(C)CC[C@H]3C(C)(C)[C@H](O)CC[C@]3(C)[C@@H]12 [FATSICARPAIN F]	< 4.30

System: Bacillus cereus
Experiment: Antimicrobial activity against Bacillus cereus ATCC 9139 after 24 hrs by broth microdilution method
Assay type: functional
Details: ATCC 9139, 24 h
In short: (§2)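 MIC by broth microdilution per CLSI guidelines. Strains grown on nutrient agar at 37 °C for 24 h. Inoculum prepared in normal saline against a 0.5 McFarland standard, final density 5 × 10^5 cfu/mL. Compounds dissolved in DMSO, then nutrient broth. 2-fold serial dilutions from 128 down to 0.25 μg/mL. Ampicillin column as positive control.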

MIC	SMILES
32 µg/mL (≈ 68 µM)	CC1(C)CC[C@]2(C(=O)O)CC[C@]3(C)C(=C2C1)C=C[C@@H]1[C@@]2(C)CC[C@@H](O)[C@@](C)(CO)[C@@H]2CC[C@]13C [FATSICARPAIN A]
2 µg/mL (≈ 4.11 µM)	CO[C@@H]1C=C2[C@@H]3CC(C)(C)CC[C@]3(C(=O)O)CC[C@@]2(C)[C@]2(C)CC[C@H]3C(C)(C)[C@H](O)CC[C@]3(C)[C@@H]12 [FATSICARPAIN F]

System: Enterococcus faecalis
Experiment: Antimicrobial activity against Enterococcus faecalis ATCC 29212 after 24 hrs by broth microdilution method
Assay type: functional, organism-based
Details: not given
In short: as §2

MIC	SMILES
inactive	CC1(C)CC[C@]2(C(=O)O)CC[C@]3(C)C(=C2C1)C=C[C@@H]1[C@@]2(C)CC[C@@H](O)[C@@](C)(CO)[C@@H]2CC[C@]13C [FATSICARPAIN A]
inactive	CO[C@@H]1C=C2[C@@H]3CC(C)(C)CC[C@]3(C(=O)O)CC[C@@]2(C)[C@]2(C)CC[C@H]3C(C)(C)[C@H](O)CC[C@]3(C)[C@@H]12 [FATSICARPAIN F]

System: Listeria monocytogenes
Experiment: Antimicrobial activity against Listeria monocytogenes ATCC 7644 after 24 hrs by broth microdilution method
Assay type: functional, organism-based
Details: not given
In short: as §2

MIC	SMILES
inactive	CC1(C)CC[C@]2(C(=O)O)CC[C@]3(C)C(=C2C1)C=C[C@@H]1[C@@]2(C)CC[C@@H](O)[C@@](C)(CO)[C@@H]2CC[C@]13C [FATSICARPAIN A]
inactive	CO[C@@H]1C=C2[C@@H]3CC(C)(C)CC[C@]3(C(=O)O)CC[C@@]2(C)[C@]2(C)CC[C@H]3C(C)(C)[C@H](O)CC[C@]3(C)[C@@H]12 [FATSICARPAIN F]

System: Pseudomonas aeruginosa
Experiment: Antimicrobial activity against Pseudomonas aeruginosa ATCC 27853 after 24 hrs by broth microdilution method
Assay type: functional, organism-based
Details: not given
In short: as §2

MIC	SMILES
inactive	CC1(C)CC[C@]2(C(=O)O)CC[C@]3(C)C(=C2C1)C=C[C@@H]1[C@@]2(C)CC[C@@H](O)[C@@](C)(CO)[C@@H]2CC[C@]13C [FATSICARPAIN A]
inactive	CO[C@@H]1C=C2[C@@H]3CC(C)(C)CC[C@]3(C(=O)O)CC[C@@]2(C)[C@]2(C)CC[C@H]3C(C)(C)[C@H](O)CC[C@]3(C)[C@@H]12 [FATSICARPAIN F]

System: Salmonella enterica subsp. enterica
Experiment: Antimicrobial activity against Salmonella enterica ATCC 13311 after 24 hrs by broth microdilution method
Assay type: functional, organism-based
Details: not given
In short: as §2

MIC	SMILES
inactive	CC1(C)CC[C@]2(C(=O)O)CC[C@]3(C)C(=C2C1)C=C[C@@H]1[C@@]2(C)CC[C@@H](O)[C@@](C)(CO)[C@@H]2CC[C@]13C [FATSICARPAIN A]
inactive	CO[C@@H]1C=C2[C@@H]3CC(C)(C)CC[C@]3(C(=O)O)CC[C@@]2(C)[C@]2(C)CC[C@H]3C(C)(C)[C@H](O)CC[C@]3(C)[C@@H]12 [FATSICARPAIN F]

System: Escherichia coli
Experiment: Antimicrobial activity against Escherichia coli ATCC 35150 after 24 hrs by broth microdilution method
Details: not given

MIC	SMILES
inactive	CC1(C)CC[C@]2(C(=O)O)CC[C@]3(C)C(=C2C1)C=C[C@@H]1[C@@]2(C)CC[C@@H](O)[C@@](C)(CO)[C@@H]2CC[C@]13C [FATSICARPAIN A]
inactive	CO[C@@H]1C=C2[C@@H]3CC(C)(C)CC[C@]3(C(=O)O)CC[C@@]2(C)[C@]2(C)CC[C@H]3C(C)(C)[C@H](O)CC[C@]3(C)[C@@H]12 [FATSICARPAIN F]

From ChEMBL document CHEMBL1821643, “Oleanane-type triterpenoids from the leaves and twigs of Fatsia polycarpa” (J Nat Prod, 2011)
